Usually MIC stands for the least concentration at which growth counts as inhibited.

We go through four compounds from ChEMBL document CHEMBL3244118, “3-(3-Substituted prop-1-enyl)cephalosporins” (1977).

What all share (format): functional
In one test the test system is Streptococcus pyogenes. In words: Antibacterial activity against Streptococcus pyogenes ATCC 8668 by agar inclusion method. The gist of the method: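 MIC by agar inclusion, twofold dilutions in brain heart infusion medium at pH 7.4, reported in […].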
Test [1] relates to Staphylococcus aureus. In words: Antibacterial activity against Staphylococcus aureus Smith infected in sc dosed mouse assessed as survival of host administered 1 hr and 5 hrs post challenge measured 72 hrs post challenge. An outline of the steps:
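Mice infected ip with about 2×10^3 S. aureus Smith organisms per mouse, culture diluted in 4% hog gastric mucin for uniformly lethal infection. Twofold dilutions given sc in equally divided portions at 1 and 5 h postinfection, four groups of ten mice. Survivors observed for 72 h. PD50 (total mg/kg protecting 50%) calculated by probit analysis.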

Test [2] has as its system Staphylococcus aureus. In words: Antibacterial activity against penicillin G-resistant Staphylococcus aureus ATCC 14154 by agar inclusion method. The gist of the method: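 MIC by agar inclusion in brain heart infusion medium, pH 7.4, using twofold dilutions. Strain ATCC 14154 is penicillin G resistant. Values reported in […].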

Take `CC(=O)OC/C=C/C1=C(C(=O)[O-])N2C(=O)[C@@H](NC(=O)Cc3cccs3)[C@H]2SC1.[Na+]`: the MIC in the test on Streptococcus pyogenes was less than 2 µM; against Staphylococcus aureus [2], 560 µM. Further, the PD50 in the test on Staphylococcus aureus [1] came out at 1.85 µmol/kg.
`Cn1nnnc1SC/C=C/C1=C(C(=O)[O-])N2C(=O)[C@@H](NC(=O)Cc3cccs3)[C@H]2SC1.[Na+]`: the MIC in the test on Streptococcus pyogenes came to 1.6 µM; in the test with Staphylococcus aureus [2], 200 µM. In the test with Staphylococcus aureus [1], the PD50 was 0.3 µmol/kg.
`Cn1nnnc1SCC1=C(C(=O)[O-])N2C(=O)[C@@H](NC(=O)Cc3cccs3)[C@H]2SC1.[Na+]`: the MIC was 13 µM in the test on Streptococcus pyogenes and 100 µM in the test with Staphylococcus aureus [2]. In the test with Staphylococcus aureus [1], the PD50 stood at 1.69 µmol/kg.
For `CC(=O)OCC1=C(C(=O)[O-])N2C(=O)[C@@H](NC(=O)Cc3cccs3)[C@H]2SC1.[Na+]` [CEPHALOTHIN SODIUM], the results for the MIC against Streptococcus pyogenes and in the test on Staphylococcus aureus [2] were 74 µM and 480 µM, respectively. The PD50 in the test with Staphylococcus aureus [1] worked out at 3.54 µmol/kg.
